Assay outcomes: PubChem, several laboratories
Hits are enriched below; roughly 4.1% of the tested compounds scored in any of these assays.
KCNK9 inh = inhibitors of human KCNK9 two-pore domain potassium channel; actives 1.2% (n = 310,000); B-score at 10 µM; HEK293 KCNK9, FluxOR thallium flux fluorescence; stronger effect = lower value; AID 488922;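 active means ratio B-score over 3 SD below the library mean, with starting fluorescence within 5 SD of its mean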;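 further: negative B-score means less thallium flux so channel inhibition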
KCNK3 block = human KCNK3 channel inhibition, primary screen | O14649 | CHO-KCNK3 thallium flux, FluxOR fluorescence; stronger effect = lower value | B-score at 10 µM | actives 0.84% (n = 340,000);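 active means B-score under library mean minus 4 SD, starting fluorescence ratio at most library mean plus 5 SD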;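 further: more negative B-score means stronger inhibition of thallium flux through KCNK3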
hERG rescue = hERG (human) protection from proarrhythmic block; Q12809; CHO-hERG, FluxOR thallium flux, dofetilide IC70 present; activation (rescue from dofetilide block), less the hit threshold, % at 10 µM; actives 0.51% (n = 310,000); AID 1511;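 active means activation above the mean of controls blocked by dofetilide plus 5 SD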;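 further: thallium influx through hERG after potassium depolarization seen as dye fluorescence rise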
Target sequence (Q12809 whole entry, looked up): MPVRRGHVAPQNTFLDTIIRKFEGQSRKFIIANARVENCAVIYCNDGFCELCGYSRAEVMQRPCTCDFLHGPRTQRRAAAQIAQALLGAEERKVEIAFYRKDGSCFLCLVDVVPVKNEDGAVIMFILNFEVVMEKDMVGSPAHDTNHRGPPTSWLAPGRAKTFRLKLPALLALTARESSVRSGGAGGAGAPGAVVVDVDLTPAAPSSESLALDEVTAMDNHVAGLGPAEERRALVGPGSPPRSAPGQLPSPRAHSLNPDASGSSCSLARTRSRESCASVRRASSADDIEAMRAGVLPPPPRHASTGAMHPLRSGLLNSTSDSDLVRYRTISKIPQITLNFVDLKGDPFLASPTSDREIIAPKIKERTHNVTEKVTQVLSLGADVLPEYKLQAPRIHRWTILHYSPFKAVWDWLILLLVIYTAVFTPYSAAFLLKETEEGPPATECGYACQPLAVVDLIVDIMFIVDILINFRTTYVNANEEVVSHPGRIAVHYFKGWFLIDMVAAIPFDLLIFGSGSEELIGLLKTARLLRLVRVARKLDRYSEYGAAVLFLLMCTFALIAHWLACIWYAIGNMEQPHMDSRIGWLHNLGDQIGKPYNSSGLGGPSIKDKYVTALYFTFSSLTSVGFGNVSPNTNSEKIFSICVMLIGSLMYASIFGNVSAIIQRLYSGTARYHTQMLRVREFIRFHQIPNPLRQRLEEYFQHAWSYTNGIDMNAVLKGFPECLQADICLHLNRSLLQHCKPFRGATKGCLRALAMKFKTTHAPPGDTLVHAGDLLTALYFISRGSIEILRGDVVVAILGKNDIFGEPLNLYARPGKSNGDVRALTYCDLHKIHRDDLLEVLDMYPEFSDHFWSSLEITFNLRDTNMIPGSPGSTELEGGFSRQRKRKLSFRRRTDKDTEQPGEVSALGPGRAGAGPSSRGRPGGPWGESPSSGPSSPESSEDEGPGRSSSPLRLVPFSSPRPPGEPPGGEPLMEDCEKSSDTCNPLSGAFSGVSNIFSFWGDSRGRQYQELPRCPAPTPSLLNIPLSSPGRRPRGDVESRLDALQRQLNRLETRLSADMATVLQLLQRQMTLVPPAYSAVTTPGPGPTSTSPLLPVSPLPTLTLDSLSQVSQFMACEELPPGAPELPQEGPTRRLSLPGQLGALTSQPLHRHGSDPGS
KCC2 mod = modulates chloride dependent transport by human KCC2; B-score of Tl+ flux slope (higher = more flux/activation; lower = inhibition) at 10 µM; actives 2.2% (n = 190,000); KCC2 cells, thallium flux FluoZin-2 fluorescence; Q9H2X9; AID 1456;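 active means thallium flux slope and its plate-corrected score both differing from the plate sample mean at a set confidence after two filtering rounds, in either direction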;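 further: slope of fluorescence scaled to starting intensity during 10 to 20 s after thallium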
KCNQ1 pot = human KCNQ1 channel potentiation or activation. P51787. CHO-K1 KCNQ1, thallium flux FluxOR fluorescence; stronger effect = higher value. B-score at 10 µM. actives 0.35% (n = 310,000). AID 2648;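 active means fluorescence ratio B-score, a plate-corrected score, at least three library SD, with initial intensity B-score within 5 SD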
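assay system = CHO-K1 cells stably expressing KCNQ1 | medium = assay buffer, equal DMSO in all wells | timing = 37 °C overnight plating, 90-min dark dye load, 20-min compound pretreatment | measured by = kinetic FluxOR thallium fluorescence, 10-s 1-Hz baseline, 110-s post-stimulus read | measure = fluorescence change relative to baseline, converted to B score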
KCNQ1 block = human KCNQ1 channel inhibition; CHO-K1 KCNQ1, FluxOR thallium flux fluorescence; stronger effect = higher value; B-score at 10 µM; actives 1.3% (n = 310,000);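 active means compounds whose thallium flux B-score, printed positive for inhibition, exceeds three library SD while starting fluorescence stays within three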;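 further: channel opened by potassium depolarization with thallium stimulus after 20 min compound exposure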
Active calls of the source: *; i = inactive; / = not tested or not shown.

SMILES | KCNK9 inh | KCNK3 block | hERG rescue | KCC2 mod | KCNQ1 pot | KCNQ1 block
NNC(=O)c1[nH]c2ccc([N+](=O)[O-])cc2c1-c1ccccc1 | i | i | -2.0 | / | i | i
O=C(NCc1ccccc1F)c1ccc(S(=O)(=O)NCc2ccco2)cc1 | / | i | / | / | / | /
Cc1ccnc(NC(=S)NC(=O)c2cccs2)c1 | i | i | -4.5 | 25.9* | i | i
O=C(NC1CCCC1)C(c1ccncc1)N(Cc1ccccc1)C(=O)c1ccc(-c2ccccc2)[nH]1 (centres undefined) | i | i | -10.2 | -2.13 | i | i
CCOc1cc(NC(=S)N2CCC(C(N)=O)CC2)c(C(=O)OC)cc1OCC | i | i | 11.3* | 0.0101 | i | i
O=C(C[n+]1cc(-c2ccccc2)n2c1CCCCC2)c1ccc(Cl)cc1 | i | i | -9.0 | -0.48 | i | i
COc1ccc(C(=O)CC(=O)C(=O)Nc2ccc(C)cc2Cl)cc1 | i | i | 55.8* | / | i | i
COc1ccc(/C=N/NC(=O)c2c(-c3ccccc3)noc2C)cc1 | i | i | -6.8 | -0.394 | i | i
Cc1ccc2cc(/C=C3\N=C(c4ccccc4)OC3=O)c(N3CCOCC3)nc2c1 | i | / | -35.7 | / | i | 8*
CN(C(=S)NC(=O)c1ccc(Cl)cc1)C1CCCCC1 | i | i | -3.6 | / | 12* | i
Clc1cccc(Cl)c1CN1CCN(c2ncccn2)CC1 | i | i | -5.7 | / | i | i
COc1ccc(/C=N/NC(=O)CN(Cc2ccccc2)S(=O)(=O)c2ccc3c(c2)OCCO3)cc1 | i | i | -7.8 | -3.94 | i | i
CCCCCCC(=O)Nc1nc(C)c(-c2csc(Nc3cc(OC)ccc3OC)n2)s1 | i | i | -10.1 | 1.18 | i | i
O=C(CN(Cc1ccc(Br)cc1)S(=O)(=O)c1ccccc1)NCC1CCCO1 (centres undefined) | i | i | -9.0 | / | i | i
O=C(NC(=S)Nc1ccc(N2CCOCC2)c(Cl)c1)c1cncc(Br)c1 | i | i | 0.4 | 11.1* | i | i
CCCCCCc1cc2cc(C(=O)OCC)c(=O)oc2cc1O | i | i | -3.8 | -0.268 | i | 8*
O=c1[nH]c(=O)n(Cc2ccco2)c2c1C(C(F)(F)F)(C(F)(F)F)N=C(CCc1ccccc1)N2 | i | i | -8.3 | / | i | i
COc1ccc(/C=N/NC(=O)c2nc(-c3ccccc3)cc(-c3ccccc3)n2)cc1 | -7.13* | i | -10.4 | 0.695 | i | 10*
CCOC(=O)c1[nH]c2ccccc2c1NC(=O)C1CCCCC1 | i | i | 4.8* | 0.485 | i | i
Cc1ccc(C)c(Cc2c(C)nc3c(C(=O)NCc4ccc5c(c4)OCO5)cnn3c2C)c1 | -7.79* | / | -9.8 | 1.48 | i | i
N#Cc1ccc(C2=NC(C(F)(F)F)(C(F)(F)F)c3c(n(Cc4ccco4)c(=O)[nH]c3=O)N2)cc1 | i | i | -17.4 | -0.74 | i | 7*
CC(C)NC(=S)N1CCN(Cc2ccc3c(c2)OCO3)CC1 | i | i | -6.6 | 0.0259 | i | i
N#Cc1c(N2CCN(c3ccc([N+](=O)[O-])cc3)CC2)[n+](=O)c2ccc(Cl)cc2n1[O-] | / | i | / | / | / | /
FC(F)(F)c1ccc(N=Cc2sc(N3CCOCC3)nc2-c2ccccc2)cc1 | i | i | 0.3 | 0.0161 | i | i
CS(=O)(=O)Cc1cccc(C(=O)NN(c2ccccc2)c2ccccc2)c1 | i | i | -4.7 | / | i | i
SMILES | KCNK9 inh | KCNK3 block | hERG rescue | KCC2 mod | KCNQ1 pot | KCNQ1 block
CC1CCN(S(=O)(=O)N2CCC(C(=O)NCCc3ccccc3)CC2)CC1 | i | i | -5.8 | / | i | i
Cc1ccc(NC(=O)COc2ccccc2C(=O)NCCN(C)C)cc1 | i | / | 6.9* | 0.623 | i | i
COc1cccc(C(=O)NNC(=O)c2ccccc2)c1 | i | i | -6.2 | / | i | i
CCCCCn1c(NC(=O)c2ccco2)c(S(=O)(=O)c2ccc(C)cc2)c2nc3ccccc3nc21 | i | i | -4.1 | -0.589 | i | 10*
CC(C)(C)C(=O)CC(=O)Nc1ccc(Cl)c(N)c1 | i | i | 4.9* | / | i | i
C=C(C)Cn1c(C)cc(C)c(S(=O)(=O)c2ccc(C)cc2)c1=O | -7.2* | i | -6.5 | -1.37 | i | i
COc1ccc(-c2c3c([nH]c(=S)c2C#N)CCC3)cc1 | / | i | / | 5.02* | / | /
CNC(=O)c1nnsc1S(=O)c1ccc(Cl)cc1 (centres undefined) | i | i | -20.6 | 0.615 | 13* | i
COc1ccc(Nc2nc(NCc3ccco3)nc(N)c2[N+](=O)[O-])cc1 | -7.79* | i | -10.4 | 0.358 | i | i
CC1=C(C(=O)Nc2ccccc2C)C2(CCCC2)C(C(N)=O)C(=O)N1 (centres undefined) | i | i | -11.0 | / | i | i
O=C(Nn1c(O)c(C=C2N=c3ccccc3=N2)sc1=S)c1cccc(Cl)c1 | i | i | 12.0* | / | i | i
O=C(CN(C(=O)Cn1nnc(-c2cccs2)n1)c1ccc2c(c1)OCCO2)NCc1ccccc1 | i | i | -14.3 | -3.06 | i | i
CC(C)NC(=O)[C@H](CSCc1ccccc1)N1Cc2ccccc2C1=O | i | i | -6.2 | -1.03 | i | i
CCN1/C(=C/C=C/c2oc3ccc4ccccc4c3[n+]2CC)Oc2ccc3ccccc3c21 | i | / | -16.9 | / | i | 10*
COc1ccccc1C(=O)NCC(=O)N/N=C/c1cc(Br)ccc1OCc1ccccc1 | -7.6* | i | -18.1 | -0.301 | i | i
CCCCNC(=S)NC(=O)c1ccc(Cl)cc1Cl | i | i | -6.4 | 5.3* | i | i
Cc1ccc(S(=O)(=O)c2cc3c(=O)n4ccccc4nc3n(C)c2=N)cc1C | i | i | -10.0 | / | i | i
O=C(NNC(=O)c1cc(-c2ccccc2)n(-c2ccccc2)n1)c1cccc([N+](=O)[O-])c1 | i | i | 2.4 | 14.6* | i | i
C=CCn1c(COc2ccc(Cl)cc2)nnc1SCc1ccc(C#N)cc1 | i | i | 4.8* | -1.39 | i | i
COc1ccc(C2CC(c3cccs3)=NN2C(=O)CSc2nc3ccccc3s2)cc1 (centres undefined) | i | i | -8.2 | -0.602 | i | i
COc1cccc(C(=O)Nc2ccccc2)c1 | i | i | 5.4* | -1.29 | i | i
O=C(Cc1ccccc1)N/N=C/c1ccc2cccc(O)c2n1 | i | i | 9.4* | 0.359 | i | i
CCCCn1nnc(NC(=O)C(c2ccccc2)c2ccccc2)n1 | i | i | -21.9 | 0.926 | i | i
